Laboratory results from ChEMBL document CHEMBL1151761, “Radiohalogenated prostate-specific membrane antigen (PSMA)-based ureas as imaging agents for prostate cancer” (J Med Chem, 2008).

Columns and labels:
Type in all cases: ADME, organism-based
[1] = system: Lung; assay: Biodistribution in lung of PSMA expressing human PC3 PIP and PSMA deficient human PC3 flu cells xenografted SCID mouse at 2 uCi, iv after 5 hrs; settings: in vivo
[2] = system: Muscle tissue; assay: Biodistribution in muscle of PSMA expressing human PC3 PIP and PSMA deficient human PC3 flu cells xenografted SCID mouse at 2 uCi, iv after 30 mins; settings: in vivo, 0.5 h
[3] = Biodistribution in PC3 PIP tumor of PSMA expressing human PC3 PIP and PSMA deficient human PC3 flu cells xenografted SCID mouse at 2 uCi, iv after 30 mins; settings: in vivo, 0.5 h
How it was run: (§1)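 Male SCID mice carried subcutaneous PSMA+ PC-3 PIP (left shoulder) and PC-3 flu (right shoulder) xenografts, 1-5 × 10^6 cells in HBSS, and were used at 3-5 mm tumor diameter. Tail-vein injection of 2 µCi radioligand; four mice per time point, killed by cervical dislocation. %ID/g from a standard dilution of the dose, decay-corrected, mean ± SD; PIP tumor:organ ratios.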

[4] = Ratio of drug level in tumor to pancreas of human PSMA expressing PC3 PIP and PSMA deficient human PC3 flu cells xenografted SCID mouse at 2 uCi, iv after 60 mins; settings: in vivo, 1 h
How it was run: (§2)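 Male SCID mice carried subcutaneous xenografts: PSMA+ PC-3 PIP behind the left shoulder and PSMA− PC-3 flu behind the right, 1–5 × 10^6 cells in HBSS. Mice were used at 3–5 mm tumor diameter. 2 μCi was given by tail vein, and 4 mice per time point were killed by cervical dislocation. %ID/g came from a standard dilution of the dose, decay-corrected. Ratio is PIP tumor %ID/g to organ %ID/g.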

[5] = Ratio of drug level in tumor to stomach of human PSMA expressing PC3 PIP and PSMA deficient human PC3 flu cells xenografted SCID mouse at 2 uCi, iv after 5 hrs; settings: in vivo; how it was run: as §2
[6] = Ratio of drug level in tumor to bladder of human PSMA expressing PC3 PIP and PSMA deficient human PC3 flu cells xenografted SCID mouse at 2 uCi, iv after 30 mins; settings: in vivo, 0.5 h; how it was run: as §1
[7] = Ratio of drug level in tumor to stomach of human PSMA expressing PC3 PIP and PSMA deficient human PC3 flu cells xenografted SCID mouse at 2 uCi, iv after 2 hrs; settings: in vivo; how it was run: as §2
[8] = system: Kidney; assay: Biodistribution in kidney of PSMA expressing human PC3 PIP and PSMA deficient human PC3 flu cells xenografted SCID mouse at 2 uCi, iv after 5 hrs; settings: in vivo
[9] = system: Heart; assay: Biodistribution in heart of PSMA expressing human PC3 PIP and PSMA deficient human PC3 flu cells xenografted SCID mouse at 2 uCi, iv after 30 mins; settings: in vivo, 0.5 h
[10] = system: Pancreas; assay: Biodistribution in pancreas of PSMA expressing human PC3 PIP and PSMA deficient human PC3 flu cells xenografted SCID mouse at 2 uCi, iv after 2 hrs; settings: in vivo
[11] = system: Spleen; assay: Biodistribution in spleen of PSMA expressing human PC3 PIP and PSMA deficient human PC3 flu cells xenografted SCID mouse at 2 uCi, iv after 5 hrs; settings: in vivo
[12] = Ratio of drug level in tumor to kidney of human PSMA expressing PC3 PIP and PSMA deficient human PC3 flu cells xenografted SCID mouse at 2 uCi, iv after 30 mins; settings: in vivo, 0.5 h; how it was run: as §1
[13] = system: Heart; assay: Biodistribution in heart of PSMA expressing human PC3 PIP and PSMA deficient human PC3 flu cells xenografted SCID mouse at 2 uCi, iv after 2 hrs; settings: in vivo
[14] = system: Lung; assay: Biodistribution in lung of PSMA expressing human PC3 PIP and PSMA deficient human PC3 flu cells xenografted SCID mouse at 2 uCi, iv after 2 hrs; settings: in vivo
[15] = system: Pancreas; assay: Biodistribution in pancreas of PSMA expressing human PC3 PIP and PSMA deficient human PC3 flu cells xenografted SCID mouse at 2 uCi, iv after 30 mins; settings: in vivo, 0.5 h
[16] = system: Muscle tissue; assay: Biodistribution in muscle of PSMA expressing human PC3 PIP and PSMA deficient human PC3 flu cells xenografted SCID mouse at 2 uCi, iv after 2 hrs; settings: in vivo
[17] = system: Urinary bladder; assay: Biodistribution in bladder of PSMA expressing human PC3 PIP and PSMA deficient human PC3 flu cells xenografted SCID mouse at 2 uCi, iv after 5 hrs; settings: in vivo
[18] = Biodistribution in large intestine of PSMA expressing human PC3 PIP and PSMA deficient human PC3 flu cells xenografted SCID mouse at 2 uCi, iv after 30 mins; settings: in vivo, 0.5 h; how it was run: as §1
[19] = Ratio of drug level in tumor to muscle of human PSMA expressing PC3 PIP and PSMA deficient human PC3 flu cells xenografted SCID mouse at 2 uCi, iv after 2 hrs; settings: in vivo; how it was run: as §1
[20] = Ratio of drug level in tumor to large intestine of human PSMA expressing PC3 PIP and PSMA deficient human PC3 flu cells xenografted SCID mouse at 2 uCi, iv after 60 mins; settings: in vivo, 1 h; how it was run: as §1
[21] = system: Pancreas; assay: Biodistribution in pancreas of PSMA expressing human PC3 PIP and PSMA deficient human PC3 flu cells xenografted SCID mouse at 2 uCi, iv after 60 mins; settings: in vivo, 1 h
[22] = Ratio of drug level in tumor to small intestine of human PSMA expressing PC3 PIP and PSMA deficient human PC3 flu cells xenografted SCID mouse at 2 uCi, iv after 30 mins; settings: in vivo, 0.5 h; how it was run: as §2

Compound: O=C(O)CC[C@H](NC(=O)N[C@@H](CCCCNC(=O)c1ccc([18F])cc1)C(=O)O)C(=O)O
- Drug uptake [1]: 0.1 % ID/g
- Drug uptake [2]: 2.4 % ID/g
- Drug uptake [3]: 8.6 % ID/g
- Ratio [4]: 21
- Ratio [5]: 88
- Ratio [6]: 1
- Ratio [7]: 13
- Drug uptake [8]: 14 % ID/g
- Drug uptake [9]: 0.8 % ID/g
- Drug uptake [10]: 0.15 % ID/g
- Drug uptake [11]: 1 % ID/g
- Ratio [12]: 0.1
- Drug uptake [13]: 0.15 % ID/g
- Drug uptake [14]: 1 % ID/g
- Drug uptake [15]: 0.8 % ID/g
- Drug uptake [16]: 0.2 % ID/g
- Drug uptake [17]: 5.2 % ID/g
- Drug uptake [18]: 1.2 % ID/g
- Ratio [19]: 19
- Ratio [20]: 13
- Drug uptake [21]: 0.3 % ID/g
- Ratio [22]: 5
